Results taken from ChEMBL document CHEMBL1158554, “3,5-Diaryl-1H-pyrazole as a molecular scaffold for the synthesis of apoptosis-inducing agents” (2010).
Activity calls are given as the source filed them. No cut-off for these calls is given here.

Columns and labels:
AGS [1] = assay: Growth inhibition of human AGS cells at 40 uM after 48 hrs by MTT assay; type: functional, cell-based
Outline: (§1)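 MTT growth inhibition at the top tested concentration of 40 uM, 48 h exposure, cells seeded as for GI50 (3000/well OVCA, SW620, H460; 5000/well AGS).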

NCI-H460 [2] = assay: Growth inhibition of human H460 cells after 48 hrs by MTT assay; type: functional; conditions: NCI-H460, 48 h
Outline: (§2)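 Cells seeded 3000/well (OVCA, SW620, H460) or 5000/well (AGS), grown 24 h, then exposed to serial dilutions (DMSO stock) for 48 h at 37 °C, 5% CO2. MTT (2 mg/ml in PBS) added for 2 h; formazan dissolved in DMSO and read at 570 nm. Inhibition = (1 − At/Ac)×100 vs vehicle; GI50 interpolated from dose–response curves; four to six separate experiments, mean ± SEM.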

SW-620 [3] = assay: Growth inhibition of human SW620 cells at 40 uM after 48 hrs by MTT assay; type: functional, cell-based; outline: as §1
OVCAR [4] = assay: Growth inhibition of human OVCAR cells after 48 hrs by MTT assay; type: functional; outline: as §2
SW-620 [5] = assay: Growth inhibition of human SW620 cells after 48 hrs by MTT assay; type: functional; conditions: SW-620, 48 h; outline: as §2
AGS [6] = assay: Growth inhibition of human AGS cells after 48 hrs by MTT assay; type: functional; outline: as §2
NCI-H460 [7] = assay: Growth inhibition of human H460 cells at 40 uM after 48 hrs by MTT assay; type: functional, cell-based; outline: as §1
OVCAR [8] = assay: Growth inhibition of human OVCAR cells at 40 uM after 48 hrs by MTT assay; type: functional, cell-based; outline: as §1
OVCAR [9] = assay: Induction of apoptosis in human OVCAR cells assessed as increase in cleaved caspase-9 level at 1.2 to 5 uM after 16 hrs by Western blot analysis; type: functional, cell-based
Outline: (§3)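 OVCA cells treated 16 h (vehicle 1% DMSO), washed in PBS, lysed; 50 ug protein run on 15% SDS-PAGE, transferred to nitrocellulose, blocked overnight at 4 °C in TBST/5% milk. Probed with anti-PARP (1:500), anti-cleaved caspase-3, anti-cleaved caspase-9, anti-phospho-Akt, anti-Akt, anti-beta-actin (1:1000), then secondary IgG 1:10,000 for 1 h at room temperature; ECL detection. Total Akt used as reference for phospho-Akt.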

OVCAR [10] = assay: Induction of apoptosis in human OVCAR cells assessed as PARP cleavage at 1.2 to 5 uM after 16 hrs by Western blot analysis; type: functional, cell-based; outline: as §3
OVCAR [11] = assay: Induction of apoptosis in human OVCAR cells assessed as increase in cleaved caspase-3 level at 1.2 to 5 uM after 16 hrs by Western blot analysis; type: functional, cell-based; outline: as §3
OVCAR [12] = assay: Cell cycle arrest in human OVCAR cells assessed as accumulation at sub-G1 phase at 2.5 uM after 24 hrs by propidium iodide staining-based FACS analysis; type: functional
Outline: (§4)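 OVCA cells given 0.5% DMSO or compound for 24 h, harvested, PBS-rinsed, fixed in 80% ethanol and held at −20 °C until analysis. Propidium iodide DNA staining and flow cytometry; apoptotic nuclei scored as the subdiploid (sub-G1) peak, given as percent of the whole population. Untreated cells served as blank.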

[13] = target: RAC-alpha serine/threonine-protein kinase (Homo sapiens) (UniProt P31749); assay: Inhibition of Akt phosphorylation in human OVCAR cells at 1.2 to 5 uM after 16 hrs by Western blot analysis; type: cell-based; outline: as §3
OVCAR [14] = assay: Cell cycle arrest in human OVCAR cells assessed as accumulation at sub-G1 phase at 5 uM after 24 hrs by propidium iodide staining-based FACS analysis; type: functional; outline: as §4
OVCAR [15] = assay: Cell cycle arrest in human OVCAR cells assessed as accumulation at sub-G1 phase at 1.2 uM after 24 hrs by propidium iodide staining-based FACS analysis; type: functional; outline: as §4

RAC-alpha serine/threonine-protein kinase (Homo sapiens), sequence (P31749 whole entry): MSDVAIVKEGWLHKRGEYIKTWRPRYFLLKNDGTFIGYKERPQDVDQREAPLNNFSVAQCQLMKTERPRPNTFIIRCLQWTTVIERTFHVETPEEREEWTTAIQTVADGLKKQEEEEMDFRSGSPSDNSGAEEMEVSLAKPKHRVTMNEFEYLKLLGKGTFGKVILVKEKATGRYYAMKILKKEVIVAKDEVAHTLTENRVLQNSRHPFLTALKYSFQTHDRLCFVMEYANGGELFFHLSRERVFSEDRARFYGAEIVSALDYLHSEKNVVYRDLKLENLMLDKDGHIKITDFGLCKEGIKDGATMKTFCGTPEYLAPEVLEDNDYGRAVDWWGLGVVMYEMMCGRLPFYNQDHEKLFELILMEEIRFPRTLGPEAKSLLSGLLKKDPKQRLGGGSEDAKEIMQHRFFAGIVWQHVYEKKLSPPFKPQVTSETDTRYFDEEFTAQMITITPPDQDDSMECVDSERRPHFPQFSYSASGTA

Row | Compound | GI50 (NCI-H460 [2]) | GI50 (OVCAR [4]) | GI50 (SW-620 [5]) | GI50 (AGS [6]) | growth inhibition (GI) (AGS [1]) | growth inhibition (GI) (SW-620 [3]) | growth inhibition (GI) (NCI-H460 [7]) | further results
1 | Nc1ccc(-c2cc(-c3ccc(C(F)(F)F)cc3)n[nH]2)cc1 | 21.5 µM | 18.6 µM |  |  | inactive | inactive |  | 
2 | O=[N+]([O-])c1ccc(-c2cc(-c3ccc4c(c3)OCO4)n[nH]2)cc1 | 8.9 µM | 10.8 µM | 23.5 µM | 13.1 µM |  |  |  | 
3 | CN(C)c1ccc(-c2cc(-c3ccc(C(F)(F)F)cc3)n[nH]2)cc1 |  |  |  |  | inactive | inactive | inactive | 
4 | COc1cccc(-c2cc(-c3ccc(N)cc3)[nH]n2)c1 |  |  |  |  | inactive | inactive | inactive | growth inhibition (GI) (OVCAR [8]): inactive
5 | O=[N+]([O-])c1cccc(-c2cc(-c3ccccc3)n[nH]2)c1 | 6.1 µM | 5.8 µM |  | 11.4 µM |  | inactive |  | 
6 | COc1ccc(-c2cc(-c3ccc([N+](=O)[O-])cc3)[nH]n2)cc1 | 18.3 µM | 27.3 µM | 14.3 µM |  | inactive |  |  | 
7 | COc1ccc(-c2cc(-c3ccc(N)cc3)[nH]n2)cc1 |  |  |  |  | inactive | inactive | inactive | growth inhibition (GI) (OVCAR [8]): inactive
8 | COc1ccc(-c2cc(-c3ccc(C(F)(F)F)cc3)n[nH]2)cc1 |  | 22.8 µM | 11.2 µM | 14.8 µM |  |  | inactive | 
9 | Nc1ccc(-c2cc(-c3ccccc3-c3ccccc3)n[nH]2)cc1 | 8.2 µM | 17.9 µM |  | 8.4 µM |  | inactive |  | 
10 | Oc1ccc(-c2cc(-c3ccc(C(F)(F)F)cc3)n[nH]2)cc1 | 20.1 µM | 9.2 µM | 19.6 µM | 9.8 µM |  |  |  | 
11 | COc1ccc(-c2cc(-c3ccc(Br)cc3)n[nH]2)cc1 | 27.1 µM | 20.7 µM |  |  | inactive | inactive |  | 
12 | O=[N+]([O-])c1ccc(-c2cc(-c3ccc(F)cc3)n[nH]2)cc1 |  |  | 18.1 µM | 18.3 µM |  |  | inactive | growth inhibition (GI) (OVCAR [8]): inactive
13 | O=[N+]([O-])c1ccc(-c2cc(-c3ccc(Br)cc3)n[nH]2)cc1 |  | 17.5 µM | 28.6 µM | 14.6 µM |  |  | inactive | 
14 | COc1ccc(-c2cc(-c3ccc([N+](=O)[O-])cc3)[nH]n2)cc1OC | 17.9 µM | 28.9 µM | 26.4 µM |  | inactive |  |  | 
15 | O=[N+]([O-])c1ccc(-c2cc(-c3ccc(C(F)(F)F)cc3)n[nH]2)cc1 |  |  |  |  | inactive |  | inactive | growth inhibition (GI) (OVCAR [8]): inactive
16 | O=[N+]([O-])c1ccc(-c2cc(-c3ccccc3-c3ccccc3)n[nH]2)cc1 | 2.7 µM | 3.4 µM | 12.2 µM | 1.2 µM |  |  |  | 
17 | O=[N+]([O-])c1ccc(-c2cc(-c3ccccc3)n[nH]2)cc1 | 10.2 µM | 7.2 µM |  |  | inactive | inactive |  | 
18 | COc1ccc(-c2cc(-c3ccc(N)cc3)[nH]n2)cc1OC |  |  |  |  | inactive | inactive | inactive | growth inhibition (GI) (OVCAR [8]): inactive
19 | Oc1ccc(-c2cc(-c3ccccc3-c3ccccc3)n[nH]2)cc1 | 6.9 µM | 6.2 µM | 25.9 µM | 9.2 µM |  |  |  | 
20 | COc1ccc(-c2cc(-c3ccc(Cl)cc3)n[nH]2)cc1 | 11.6 µM | 12.8 µM |  |  | inactive | inactive |  | 
21 | COc1ccc(-c2cc(-c3ccc4ccccc4c3)n[nH]2)cc1 | 13.2 µM | 17.5 µM | 26.9 µM | 19 µM |  |  |  | 
22 | COc1cccc(-c2cc(-c3ccccc3-c3ccccc3)n[nH]2)c1 | 8.7 µM | 5.8 µM |  | 7.5 µM |  | inactive |  | 
23 | COc1ccc(-c2cc(-c3ccccc3)n[nH]2)cc1 | 10.4 µM | 9.9 µM | 27.2 µM | 11.3 µM |  |  |  | 

The next lines start with results.

Row | GI50 (NCI-H460 [2]) | GI50 (OVCAR [4]) | GI50 (SW-620 [5]) | GI50 (AGS [6]) | Compound | growth inhibition (GI) (AGS [1]) | growth inhibition (GI) (SW-620 [3]) | growth inhibition (GI) (NCI-H460 [7]) | further results
24 |  |  | 21.1 µM |  | COc1ccccc1-c1cc(-c2ccc(N)cc2)[nH]n1 | inactive |  | inactive | growth inhibition (GI) (OVCAR [8]): inactive
25 | 4.6 µM | 5.8 µM | 10.6 µM | 7.5 µM | Oc1ccccc1-c1cc(-c2ccccc2-c2ccccc2)n[nH]1 |  |  |  | 
26 | 11.2 µM | 19.1 µM |  |  | COc1cccc(-c2cc(-c3ccc([N+](=O)[O-])cc3)[nH]n2)c1 | inactive | inactive |  | 
27 | 20.7 µM |  | 12.2 µM | 24.1 µM | O=[N+]([O-])c1ccc(-c2cc(-c3ccc(Cl)cc3)n[nH]2)cc1 |  |  |  | growth inhibition (GI) (OVCAR [8]): inactive
28 |  | 2.75 µM |  | 6.9 µM | FC(F)(F)c1ccc(-c2cc(-c3ccccc3-c3ccccc3)n[nH]2)cc1 |  | inactive | inactive | Activity (OVCAR [9]): Active; Activity (OVCAR [10]): Active; Activity (OVCAR [11]): Active; Activity (OVCAR [12]): 15.75%; inhibition [13]: Active; Activity (OVCAR [14]): 23.51%; Activity (OVCAR [15]): 11.43%
29 | 9.1 µM | 14.2 µM |  |  | COc1ccccc1-c1cc(-c2ccccc2-c2ccccc2)n[nH]1 | inactive | inactive |  | 
30 |  | 14 µM |  |  | COc1ccc(-c2cc(-c3ccc(F)cc3)n[nH]2)cc1 | inactive | inactive | inactive | 
31 | 0.73 µM | 0.67 µM | 0.89 µM | 0.79 µM | COc1ccc(-c2cc(-c3ccccc3-c3ccccc3)n[nH]2)cc1 |  |  |  | Activity (OVCAR [9]): Active; Activity (OVCAR [10]): Active; Activity (OVCAR [11]): Active; Activity (OVCAR [12]): 20.53%; inhibition [13]: Active; Activity (OVCAR [14]): 32.05%; Activity (OVCAR [15]): 14.97%
32 | 26.7 µM |  | 25.4 µM |  | Nc1ccc(-c2cc(-c3ccccc3)n[nH]2)cc1 | inactive |  |  | growth inhibition (GI) (OVCAR [8]): inactive
33 | 20.5 µM | 11.7 µM |  |  | COc1ccccc1-c1cc(-c2ccc([N+](=O)[O-])cc2)[nH]n1 | inactive | inactive |  | 
